Source: PubChem
KCNK9 inh = human KCNK9 channel inhibition | Q9NPC2 | HEK293 KCNK9, FluxOR thallium flux fluorescence; hits give low values | B-score at 10 µM | 1.2% of 310,000 active | AID 488922;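 active = ratio B-score over 3 SD below the library mean, with starting fluorescence within 5 SD of its mean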;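 also: negative B-score means less thallium flux so channel inhibition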
KCNQ1 pot = potentiates or activates the human KCNQ1 potassium channel. CHO-K1 KCNQ1, thallium flux FluxOR fluorescence; hits give high values. B-score at 10 µM. 0.35% of 310,000 active. AID 2648;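 active = fluorescence ratio B-score, a plate-corrected score, at least three library SD, with initial intensity B-score within 5 SD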
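Test system: CHO-K1 cells stably expressing KCNQ1 / Medium: assay buffer / Also added: depolarizing K+/Tl+ stimulus, K2SO4 and Tl2SO4 each 12.5 mM in 5x stock / Incubation: 90 min dye loading and 20 min compound exposure, both at room temperature / Signal: thallium influx via FluxOR fluorescence, kinetic imaging / Evaluation: B score of baseline-normalized fluorescence ratio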
KCNQ1 inh = blocks the human KCNQ1 potassium channel; CHO-K1 KCNQ1, FluxOR thallium flux fluorescence; hits give high values; B-score at 10 µM; 1.3% of 310,000 active;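 active = compounds whose thallium flux B-score, printed positive for inhibition, exceeds three library SD while starting fluorescence stays within three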;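 also: channel opened by potassium depolarization with thallium stimulus after 20 min compound exposure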
hERG protect = shields human hERG channel from block by proarrhythmic agents; Q12809; CHO-hERG, FluxOR thallium flux, dofetilide IC70 present; activation (rescue from dofetilide block), less the hit threshold, % at 10 µM; 0.51% of 310,000 active;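 active = activation above the mean of controls blocked by dofetilide plus 5 SD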;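 also: thallium influx through hERG after potassium depolarization seen as dye fluorescence rise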
KCNK3 inh = human KCNK3 channel inhibition, primary screen; O14649; 0.84% of 340,000 active; AID 602410; CHO-KCNK3 thallium flux, FluxOR fluorescence; hits give low values; B-score at 10 µM;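 active = B-score under library mean minus 4 SD, starting fluorescence ratio at most library mean plus 5 SD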;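 also: more negative B-score means stronger inhibition of thallium flux through KCNK3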
Target sequence (O14649 whole entry, looked up): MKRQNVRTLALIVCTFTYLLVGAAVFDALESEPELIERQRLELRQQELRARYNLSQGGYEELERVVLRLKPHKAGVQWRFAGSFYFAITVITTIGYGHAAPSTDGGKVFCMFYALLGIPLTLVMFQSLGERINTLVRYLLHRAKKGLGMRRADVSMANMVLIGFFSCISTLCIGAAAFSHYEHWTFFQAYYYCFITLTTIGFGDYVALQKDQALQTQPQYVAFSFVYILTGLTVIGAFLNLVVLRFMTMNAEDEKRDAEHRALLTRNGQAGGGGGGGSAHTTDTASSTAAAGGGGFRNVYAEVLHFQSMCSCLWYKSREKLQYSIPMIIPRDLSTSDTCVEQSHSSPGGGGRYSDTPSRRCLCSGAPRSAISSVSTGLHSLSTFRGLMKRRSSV
Kir21 inh = blocks the mouse Kir2.1 inward-rectifier potassium channel | P35561 | HEK293-Kir2.1, FluxOR thallium flux fluorescence; hits give low values | B-score at 10 µM | 0.85% of 310,000 active;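 active = fluorescence ratio B-score at or below minus 3 SD of library scores, with starting-brightness B-score within 2 SD, cut at about -4.2 in these data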;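 also: channel flux triggered by added potassium and thallium sulfate stimulus; B-score of peak minus minimum fluorescence over baseline after thallium stimulus; more negative B-score means stronger Kir2.1 block with less thallium influx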
An asterisk follows results filed as active; i = inactive; / = no result shown. Sampled rows, rich in hits. Any-hit rate of the full collection: about 3.7%.

SMILES	KCNK9 inh	KCNQ1 pot	KCNQ1 inh	hERG protect	KCNK3 inh	Kir21 inh
CCOC(=O)c1sc(NC(=O)CCN2CCN(C)CC2)c(C(=O)OCC)c1C	i	i	i	-10.0	i	-5.47*
Cc1cc(C)cc(NC(=O)CSc2nc3ccccc3nc2N2CCCC2)c1	i	i	i	-9.6	i	0.85
COc1cc(NC(=O)c2ccccc2F)c(OC)cc1NC(=O)CN1CCOCC1	i	i	i	4.7*	i	-1.32
CCCn1c(SCC(=O)Nc2nonc2C)nnc1-c1ccoc1C	i	i	i	-6.3	i	-0.03
Cc1ccc(NC(=O)C(C)OC(=O)Cc2c[nH]c3ccccc23)cc1 (stereo unspecified)	i	i	i	-8.1	i	-6.59*
Cc1ccccc1Cn1ccc(NC(=O)c2cnn3c(C(F)(F)F)cc(-c4ccco4)nc23)n1	-7.57*	i	i	-15.4	i	-0.15
Cc1ccc(-c2nn(-c3cc(N4CCNCC4)ccc3[N+](=O)[O-])c(=O)c3ccccc23)cc1	i	i	i	-18.5	i	-4.22*
COc1ccc(OC)c(COC(=O)c2cccc(S(=O)(=O)N3CCCCC3)c2)c1	/	/	/	/	-8.78*	/
CCOC(=O)c1sc(=NC(=O)c2cccs2)n(C)c1C	i	i	i	-2.0	i	-0.26
Cc1ccc(S(=O)(=O)N2CCC(C(=O)N/N=C/c3ccncc3)CC2)cc1	i	i	i	-10.0	i	1.31
Cc1nc(C)c(C(=O)OCC(=O)NCc2ccccc2)s1	/	/	/	/	i	/
COc1ccccc1CCNC(=O)COc1cccc2c1OC(C)(C)C2	i	i	i	-14.7	i	-6.38*
Cc1ccc(S(=O)(=O)NC(=S)NC2CCCCC2)cc1	i	i	i	7.5*	i	-1
O=C(NCc1ccc(Cl)cc1)c1ccc(N2CCCC2=O)cc1	i	i	i	-17.2	i	-0.74
O=C(CCN1CCOCC1)Nc1ccccc1	i	i	i	5.1*	i	-0.7
Clc1ccc2c(c1)C(N1CCNCC1)Cc1ccccc1S2 (stereo unspecified)	i	i	6*	-22.6	i	-13.6*
CC[n+]1c(/C=C2/C=C(C)CC(C)(C)C2)sc2ccc(OC)cc21	i	i	10*	-29.4	i	-6
COc1ccc(C2CC(c3ccc([N+](=O)[O-])cc3)=NN2C(=O)c2ccccc2)cc1OC (stereo unspecified)	-7.04*	i	i	-4.4	i	0.29
Cc1cccc(C(=O)Nc2ccc(C(=O)Nc3ccc(O)cc3)cc2)c1	i	i	i	-9.7	i	0
O=S(=O)(c1ccccc1)N1CCN=C1SCc1cccnc1	i	i	i	-4.7	i	-4.24*
Cc1ccc(CNCCCSc2nc(C)cc(C)n2)cc1	i	i	i	-4.8	i	-4.91*
O=C(c1ccc(S(=O)(=O)N2CCCCCC2)cc1)N1CCN(c2ccccc2)CC1	i	i	i	-3.7	i	0.45
Cc1cc(=O)cc(C)n1-c1ccc(F)cc1F	i	i	i	6.6*	i	0.07
Cc1c(CCOC(=O)CC23CC4CC(CC(C4)C2)C3)sc[n+]1CC(=O)c1ccccc1	i	i	6*	-19.9	i	-2.58
CC1(C)CC(NC(=O)c2ccc(Br)o2)CC(C)(C)N1	i	i	i	-12.3	i	0.2
SMILES	KCNK9 inh	KCNQ1 pot	KCNQ1 inh	hERG protect	KCNK3 inh	Kir21 inh
Cc1ccc(C2CC(c3ccccc3)=NN2C(=S)Nc2ccccc2)o1 (stereo unspecified)	i	i	6*	-9.8	i	-1.5
CCOC(=O)CNC(=O)CSc1nc(Cc2cccs2)nc2ccccc12	i	i	i	5.2*	i	-2.8
Cc1ccc(NS(=O)(=O)c2cc([N+](=O)[O-])ccc2NNC(=S)Nc2cc(C)ccc2C)c(C)c1	i	i	6*	-11.8	i	0
CCOC(=O)c1sc(=NC(=O)/C=C/c2ccccc2)n(C)c1C	i	i	12*	-9.8	i	0.1
O=C(N/N=C/C(Br)=C/c1ccccc1)c1cnccn1	i	i	i	-8.9	i	-0.34
Cc1cc(C)n(C(=O)/C(C#N)=N/Nc2cc(Cl)cc(Cl)c2)n1	i	i	8*	-20.1	i	-1.61
O=C(O)c1cc(-c2cccc([N+](=O)[O-])c2)n[nH]1	i	i	i	49.4*	i	-1.91
CNC(=S)N1N=C(c2cccs2)CC1c1ccc(F)cc1 (stereo unspecified)	i	i	i	-8.9	i	0.22
O=[N+]([O-])c1cccc(/C=C/C=N/Nc2nc(N3CCCCC3)nc(N3CCCCC3)n2)c1	i	i	6*	1.4	i	-1.3
Cc1cc(C)c(OCC(=O)NCCCn2nc(C)cc2C)c(C)c1	/	/	/	/	i	/
CCOC(=O)N1CCN(S(=O)(=O)c2ccc3c(c2)OCC(=O)N3)CC1	i	i	i	10.1*	i	0.79
O=C(NC(=S)Nc1ccccc1)c1ccc(-c2ccccc2)cc1	i	i	i	-6.0	i	-0.52
O=C(CN1CCCCC1)Nc1ccccc1	i	i	i	-9.8	i	0.03
C/C=C/c1ccc(OCCCCOc2ccccc2C(C)=O)c(OC)c1	i	i	i	-11.4	i	0.93
COc1cc2ccccc2cc1C(=O)N(CCN(C)C)c1nc2c(C)cccc2s1	i	i	i	-5.5	i	0.38
COc1ccc(/C=C(/NC(=O)c2ccco2)C(=O)N2CCCCCC2)cc1OC	i	i	i	-7.2	i	-1.91
Cc1ccc(S(=O)(=O)Nc2ncnc3sc(C)c(C)c23)cc1	/	/	/	/	i	/
Fc1ccc(C(c2nnnn2C2CCCC2)N(Cc2ccco2)CC2CCCO2)cc1 (stereo unspecified)	i	i	i	-3.6	i	-0.91
Cc1ccc(C(=O)Nc2ncc([N+](=O)[O-])s2)cc1	i	i	6*	-1.9	i	0.97
CCOC(=O)/C(=N\Nc1ccccc1Cl)N1CC(C)OC(C)C1 (stereo unspecified)	i	i	i	-17.1	i	-0.36
